Data set [1] has as its system Plasmodium falciparum. Put plainly: Antimalarial activity against chloroquine-resistant Plasmodium falciparum Dd2 infected in human erythrocyte assessed as growth inhibition at 5 uM by SYBR Green-1 assay. The format is functional. Summed up: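 Erythrocytic-stage P. falciparum Dd2 growth inhibition at a fixed 5 µM single concentration. Synchronized ring-stage parasites in RPMI-1640 with 0.5% AlbuMAX II, 1.0% hematocrit, 1.0% initial parasitemia. Incubated 72 h under standard culture conditions, then stained with SYBR Green I (1:5,000). Fluorescence read at ex 494 nm, em 530 nm after room-temperature storage.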

The test system of data set [2] is Plasmodium falciparum. Put plainly: Antimalarial activity against chloroquine-sensitive Plasmodium falciparum 3D7 infected in human erythrocyte assessed as growth inhibition by SYBR Green-1 assay. It counts as functional, organism-based. Summed up:
(§1)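 Dose-response EC50 against Dd2 and 3D7. Synchronized ring-stage parasites in RPMI-1640 with 0.5% AlbuMAX II, 1.0% hematocrit, 1.0% initial parasitemia. Triplicate 12-point 2-fold serial dilutions, incubated 72 h under standard culture conditions. Read-out by SYBR Green I (1:5,000) fluorescence, ex 494/em 530 nm. EC50 by non-linear regression after background subtraction and normalization.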

The test system of data set [3] is Plasmodium falciparum. Put plainly: Antimalarial activity against chloroquine-resistant Plasmodium falciparum Dd2 infected in human erythrocyte assessed as growth inhibition by SYBR Green-1 assay. The format is functional, organism-based. Summed up: as §1
A short description of data set [4]: Selectivity index, ratio of EC50 for human HepG2A16 cells to EC50 for chloroquine-sensitive Plasmodium falciparum 3D7 infected in human erythrocyte. It counts as toxicity. The conditions noted are these: read-out: Ratio EC50. The essentials: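 Selectivity index computed as HepG2 A16 MTT EC50 (48 h exposure) divided by P. falciparum 3D7 EC50 (72 h SYBR Green I assay).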

Data set [5] deals with HepG2. Put plainly: Cytotoxicity against human HepG2A16 cells after 48 hrs by MTT assay. It counts as cell-based. The conditions noted are these: HepG2A16, 48 h. The essentials:
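HepG2 A16 cells seeded at 1 × 10^4 cells/well, adhered overnight. Exposed to seven ten-fold dilutions (100 µM–1 nM); drug-free medium as negative control. Medium with compound renewed at 24 h, total 48 h. MTT (5 mg/mL stock in PBS) added for 3 h, then supernatant removed and acidified isopropanol added for read-out.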
(In general: Formazan colour is commonly taken as a measure of viable cells.)

The nature of data set [6]: Selectivity index, ratio of EC50 for human HepG2A16 cells to EC50 for chloroquine-resistant Plasmodium falciparum Dd2 infected in human erythrocyte. The conditions noted are these: read-out: Ratio EC50. The format is toxicity. The essentials:
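Selectivity index computed as HepG2 A16 MTT EC50 (48 h exposure) divided by P. falciparum Dd2 EC50 (72 h SYBR Green I assay).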

Data set [7] concerns HepG2. The data set can be described thus: Cytotoxicity against human HepG2A16 cells. It counts as cell-based. The essentials:
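HepG2 A16 cells seeded at 1 × 10^4 cells/well and left to adhere overnight. Exposed to 7 ten-fold dilutions (100 µM–1 nM), drug-free medium as negative control. Medium with compound renewed at 24 h, total 48 h exposure. Viability by MTT (5 mg/mL stock in PBS, 3 h), formazan dissolved in acidified isopropanol; EC50 reported.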

The subject of data set [8] is Plasmodium falciparum. Put plainly: Antimalarial activity against chloroquine-sensitive Plasmodium falciparum 3D7. It counts as functional, organism-based.

Turning to `c1ccc2c(C3CCNCC3)c[nH]c2c1`, in the data set with Plasmodium falciparum [1], the inhibition – broadly, the percentage by which the read-out fell short of the control – at 5 µM is less than 10%. For `O=C(c1ccncc1)N1CCC(c2c[nH]c3ccccc23)CC1`, the inhibition at 5 µM in the data set with Plasmodium falciparum [1] was determined as 14%.

Regarding `CC(=O)N1CCC(c2c[nH]c3ccccc23)CC1`, the inhibition at 5 µM in the data set on Plasmodium falciparum [1] was less than 10%. As for `c1ccc2c(C3CCN(Cc4csc5ccccc45)CC3)c[nH]c2c1`, the inhibition at 5 µM with Plasmodium falciparum [1] stood at 16%. In the case of `c1ccc2c(C3CCN(Cc4ccc(CN5CCOCC5)cc4)CC3)c[nH]c2c1`, the inhibition at 5 µM in the data set on Plasmodium falciparum [1] was found to be 66%. As for `CC(=O)n1cc(CN2CCC(c3c[nH]c4ccccc34)CC2)c2ccccc21`, the inhibition at 5 µM with Plasmodium falciparum [1] came to 70%. `Fc1ccc(CN2CCC(c3c[nH]c4ccccc34)CC2)cc1`: the inhibition at 5 µM with Plasmodium falciparum [1] was determined as 14%.

Take `O=C(c1ccc(F)cc1)N1CCC(C(=O)N2CCC(c3c[nH]c4ccccc34)CC2)CC1`: in the data set on Plasmodium falciparum [1], the inhibition at 5 µM is less than 10%. Turning to `Cc1ccccc1CN1CCC(c2c[nH]c3ccccc23)CC1`, in the data set on Plasmodium falciparum [1], the inhibition at 5 µM was determined as 11%.

For `CCN(CC)Cc1cc(Nc2ccnc3cc(Cl)ccc23)ccc1O` [AMODIAQUINE], the concentration giving a half-maximal response (EC50) (in general, the concentration needed to bring the measured effect to its halfway point) with Plasmodium falciparum [2] was determined as 0.00585 µM; in the data set with Plasmodium falciparum [3], 0.0123 µM. On to `c1ccc2c(C3CCN(Cc4ccc(CN5CCC(c6c[nH]c7ccccc67)CC5)cc4)CC3)c[nH]c2c1`, for which the concentration giving a half-maximal response (EC50) in the data set on Plasmodium falciparum [2] was 0.08 µM; in the data set with Plasmodium falciparum [3], 0.21 µM; in the data set with HepG2 [5], 0.46 µM. Also, the inhibition at 5 µM in the data set on Plasmodium falciparum [1] is 100%. For the same molecule, the values for the selectivity ratio in data set [4] and in data set [6] were 5.75 and 2.19, respectively. Take `O=C(c1cccs1)N1CCC(c2c[nH]c3ccccc23)CC1`: the inhibition at 5 µM in the data set on Plasmodium falciparum [1] was less than 10%.

Take `O=C(c1cnccn1)N1CCC(c2c[nH]c3ccccc23)CC1`: the inhibition at 5 µM with Plasmodium falciparum [1] is less than 10%.

In the case of `Cc1c(CN2CCC(c3c[nH]c4ccccc34)CC2)c(=O)n(-c2ccccc2)n1C`, the inhibition at 5 µM with Plasmodium falciparum [1] was less than 10%. On to `Oc1cccc2ccc(CN3CCC(c4c[nH]c5ccccc45)CC3)nc12`, for which the inhibition at 5 µM in the data set with Plasmodium falciparum [1] was less than 10%.

Turning to `COc1cc(OC)cc(C(=O)N2CCC(C(=O)N3CCC(c4c[nH]c5ccccc45)CC3)CC2)c1`, the inhibition at 5 µM in the data set on Plasmodium falciparum [1] was 10%. Regarding `CCN(CC)CCCC(C)Nc1ccnc2cc(Cl)ccc12` (stereo unspecified) [CHLOROQUINE], the 50% effective concentration (EC50) in the data set with Plasmodium falciparum [2] is 0.023 µM; with Plasmodium falciparum [3] it was 0.285 µM.

For `C[C@H]1[C@H](OC(=O)CCC(=O)O)O[C@@H]2O[C@@]3(C)CC[C@H]4[C@H](C)CC[C@@H]1[C@@]24OO3` [ARTESUNATE], the EC50 in the data set on Plasmodium falciparum [2] was 0.00197 µM; in the data set with Plasmodium falciparum [3] it was 0.00176 µM. In the case of `c1ccc2c(C3CCN(CC4CCNCC4)CC3)c[nH]c2c1`, in the data set on Plasmodium falciparum [1], the inhibition at 5 µM is less than 10%. For the molecule `Clc1ccc2nccc(N3CCC(c4c[nH]c5ccccc45)CC3)c2c1`, the EC50 was 6.3 µM with Plasmodium falciparum [2], 5.01 µM in the data set on Plasmodium falciparum [3] and 4.24 µM with HepG2 [5]. Besides, the inhibition at 5 µM in the data set on Plasmodium falciparum [1] worked out at 32%. The selectivity ratio was found to be 0.67 in data set [4] and 0.85 in data set [6].

In the case of `COc1cc(O)cc(OC)c1CN1CCC(c2c[nH]c3ccccc23)CC1`, in the data set on Plasmodium falciparum [1], the inhibition at 5 µM was less than 10%. On to `O=C(c1ccccc1)N1CCC(c2c[nH]c3ccccc23)CC1`, for which the inhibition at 5 µM in the data set on Plasmodium falciparum [1] is less than 10%. Regarding `O=Cc1ccc(CN2CCC(c3c[nH]c4ccccc34)CC2)cc1`, the inhibition at 5 µM in the data set on Plasmodium falciparum [1] came out at 20%. `Clc1ccc2nccc(N3CCC(CN4CCC(c5c[nH]c6ccccc56)CC4)CC3)c2c1`: the EC50 in the data set on Plasmodium falciparum [2] is 0.24 µM; in the data set with Plasmodium falciparum [3] it was 0.94 µM; in the data set on HepG2 [5], 3.86 µM; in the data set on HepG2 [7], more than 10 µM; in the data set with Plasmodium falciparum [8], 0.034 µM. Also, the inhibition at 5 µM with Plasmodium falciparum [1] turned out to be 100%. Besides, the selectivity ratio in data set [4] is 16.1; in data set [6], 4.1. In the case of `FC(F)(F)c1ccc(CN2CCC(c3c[nH]c4ccccc34)CC2)cc1`, the inhibition at 5 µM in the data set on Plasmodium falciparum [1] is less than 10%. For `COc1cc(Cl)c(CN2CCC(c3c[nH]c4ccccc34)CC2)c(Cl)c1OC`, the inhibition at 5 µM with Plasmodium falciparum [1] was less than 10%. `O=C1C(O)=C([C@H]2CC[C@H](c3ccc(Cl)cc3)CC2)C(=O)c2ccccc21` [ATOVAQUONE]: the results for the concentration for a half-maximal effect (EC50) in the data set on Plasmodium falciparum [2] and with Plasmodium falciparum [3] were 0.00035 µM and 0.00019 µM, respectively. Take `COc1ccc(OC)c(C(=O)N2CCC(c3c[nH]c4ccccc34)CC2)c1`: in the data set on Plasmodium falciparum [1], the inhibition at 5 µM was less than 10%. `CC(=O)N1CCC(C(=O)N2CCC(c3c[nH]c4ccccc34)CC2)CC1`: the inhibition at 5 µM in the data set with Plasmodium falciparum [1] is 10%. Consider `c1ccc(CN2CCC(c3c[nH]c4ccccc34)CC2)cc1`, for which, in the data set on Plasmodium falciparum [1], the inhibition at 5 µM turned out to be 15%. As for `O=C(c1ccc(F)cc1)N1CCC(c2c[nH]c3ccccc23)CC1`, the inhibition at 5 µM with Plasmodium falciparum [1] is less than 10%. Consider `O=C(c1ccccc1)N1CCC(C(=O)N2CCC(c3c[nH]c4ccccc34)CC2)CC1`, for which the inhibition at 5 µM in the data set on Plasmodium falciparum [1] was less than 10%. With `c1csc(CN2CCC(c3c[nH]c4ccccc34)CC2)c1`, the inhibition at 5 µM with Plasmodium falciparum [1] was less than 10%. For the molecule `O=C(c1cccnc1)N1CCC(c2c[nH]c3ccccc23)CC1`, the results for the EC50 in the data set on Plasmodium falciparum [2], with Plasmodium falciparum [3] and with HepG2 [5] were 3.8 µM, 2.95 µM and 12.8 µM, respectively. Further, the inhibition at 5 µM with Plasmodium falciparum [1] amounted to 100%. In addition, the values for the selectivity ratio in data set [4] and in data set [6] were 3.37 and 4.33, respectively. `O=C(c1cccnc1)N1CCC(C(=O)N2CCC(c3c[nH]c4ccccc34)CC2)CC1`: in the data set on Plasmodium falciparum [1], the inhibition at 5 µM came to 30%. For the molecule `O=C(c1ccccn1)N1CCC(c2c[nH]c3ccccc23)CC1`, the inhibition at 5 µM in the data set on Plasmodium falciparum [1] was less than 10%. In the case of `O=C(c1cccs1)N1CCC(C(=O)N2CCC(c3c[nH]c4ccccc34)CC2)CC1`, in the data set on Plasmodium falciparum [1], the inhibition at 5 µM is less than 10%. On the same count and under the same terms, under `CC(C)=CCC[C@H](C)CCN1CCC(c2c[nH]c3ccccc23)CC1` stands 17%.

In the case of `c1ccc2c(C3CCN(CC4CCCCC4)CC3)c[nH]c2c1`, the inhibition at 5 µM in the data set on Plasmodium falciparum [1] was less than 10%. For the molecule `c1ccc2c(C3CCN(Cc4ccc(CN5CCCCC5)cc4)CC3)c[nH]c2c1`, the results for the concentration for a half-maximal effect (EC50) in the data set on Plasmodium falciparum [2] and in the data set on Plasmodium falciparum [3] were 1.35 µM and 2.91 µM, respectively. In the data set with Plasmodium falciparum [1], the inhibition at 5 µM was 100%. On to `c1ccc2c(C3CCN(Cc4ccncc4)CC3)c[nH]c2c1`, for which the inhibition at 5 µM with Plasmodium falciparum [1] was less than 10%. Take `OCCOc1cccc(CN2CCC(c3c[nH]c4ccccc34)CC2)c1`: the inhibition at 5 µM in the data set on Plasmodium falciparum [1] was less than 10%. Take `O=C(c1ccc(C(=O)N2CCC(c3c[nH]c4ccccc34)CC2)cc1)N1CCC(c2c[nH]c3ccccc23)CC1`: the inhibition at 5 µM with Plasmodium falciparum [1] came out at 80%.

The values are drawn from ChEMBL document CHEMBL3616431, “Exploring the 3-piperidin-4-yl-1H-indole scaffold as a novel antimalarial chemotype” (Eur J Med Chem, 2015).
